According to ChEMBL document CHEMBL1125864, “Folate analogues. 35. Synthesis and biological evaluation of 1-deaza, 3-deaza, and bridge-elongated analogues of N10-propargyl-5,8-dideazafolic acid” (J Med Chem, 1991):

Legend:
MOLT-4 = experiment: Compound was evaluated for inhibition of MTX influx into MOLT-4 cells; assay type: functional, cell-based; details: Homo sapiens, read-out: I50
Summary of the method: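 MOLT-4 cells were grown in folate-free RPMI-1640 with 10% dialyzed FCS and 20 nM leucovorin, then resuspended in pH 7.4 Tris/bicarbonate buffer with 10 mM DTT at 37 °C. Test compound was added with TLC-purified ³H-MTX at t = 0. Timed aliquots were spun through 1-bromododecane, and pellets were NaOH-extracted and scintillation counted. Rates came from 4–5 linear points at ≤10 min.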

Thymidylate synthase [1] = target: Thymidylate synthase (Homo sapiens, UniProt P04818); experiment: Compound was evaluated for the inhibition of human Thymidylate Synthase; details: read-out: I50
SW480 = experiment: Compound was evaluated for inhibition of tumor cell growth in SW/480 cell line; assay type: functional, cell-based; details: Homo sapiens, read-out: I50
Summary of the method: (§1)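 Cells were grown in folate-free RPMI 1640 with 10% dialyzed FCS and 20 nM leucovorin, seeding SW480 at 8000 and MCF-7 at 10000 cells/well. After 24 h at 37 °C and 5% CO₂, drug diluted in leucovorin-free medium was added to triplicate wells for 96 h. Growth was read by MTT reduction (1 h), followed by DMSO solubilization and absorbance.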

MCF7 = experiment: Compound was evaluated for inhibition of tumor cell growth in MCF-7 cell line; assay type: functional, cell-based; details: Homo sapiens, read-out: I50; summary of the method: as §1
Thymidylate synthase [2] = target: Thymidylate synthase (Escherichia coli, UniProt C3SWJ7); experiment: Compound was evaluated for the inhibition of Escherichia coli Thymidylate Synthase; details: read-out: I50
[3] = It is the ratio of relative maximum velocity to that of apparent kinetic constant
Manca = experiment: Compound was evaluated for inhibition of tumor cell growth in Manca human lymphoma cell line; assay type: functional, cell-based; details: read-out: I50
[4] = substrate: C#CCN(Cc1ccc(C(=O)NC(CCC(=O)O)C(=O)O)cc1)Cc1ccc2nc(C)nc(O)c2c1; experiment: Relative maximum velocity of Folyl-polyglutamate synthase (relative to control of 50 uM aminopterin); details: Sus scrofa
Summary of the method: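 Substrate activity was measured with partially purified hog liver FPGS, following an earlier published method. Vmax is expressed relative to a control of 50 μM aminopterin that was run in every experiment. Where activity was weak, relative velocity was reported at 200 μM substrate.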

Thymidylate synthase (Escherichia coli, UniProt C3SWJ7), sequence (C3SWJ7 whole entry): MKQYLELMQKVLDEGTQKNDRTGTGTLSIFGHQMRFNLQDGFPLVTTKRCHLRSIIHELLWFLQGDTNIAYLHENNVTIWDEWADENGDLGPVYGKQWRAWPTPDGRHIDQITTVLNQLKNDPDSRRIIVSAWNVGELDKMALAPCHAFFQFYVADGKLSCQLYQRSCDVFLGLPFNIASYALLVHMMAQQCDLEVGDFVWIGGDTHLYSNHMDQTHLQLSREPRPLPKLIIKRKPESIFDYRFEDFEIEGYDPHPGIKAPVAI
Thymidylate synthase (Homo sapiens, UniProt P04818), sequence (P04818 whole entry): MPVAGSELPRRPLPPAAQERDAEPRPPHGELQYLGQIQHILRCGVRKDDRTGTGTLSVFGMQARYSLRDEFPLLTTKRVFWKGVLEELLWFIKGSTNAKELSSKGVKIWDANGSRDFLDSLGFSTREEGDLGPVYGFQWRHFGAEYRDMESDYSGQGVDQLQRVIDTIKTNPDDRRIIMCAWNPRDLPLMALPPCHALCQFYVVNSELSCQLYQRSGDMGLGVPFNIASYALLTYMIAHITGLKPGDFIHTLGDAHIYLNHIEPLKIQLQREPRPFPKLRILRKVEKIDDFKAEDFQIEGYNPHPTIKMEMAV

Molecule	IC50 (MOLT-4) [µM]	IC50 (Thymidylate synthase [1]) [µM]	IC50 (SW480) [µM]	IC50 (MCF7) [µM]	IC50 (Thymidylate synthase [2]) [µM]	Ratio [3]	IC50 (Manca) [µM]	Vmax [4] [%]
CN(Cc1cnc2nc(N)nc(N)c2n1)c1ccc(C(=O)N[C@@H](CCC(=O)O)C(=O)O)cc1 [METHOTREXATE]	1.4	–	–	–	–	–	–	–
C#CCN(Cc1ccc2c(c1)C(=O)C[C@H](C)N2)c1ccc(C(=O)NC(CCC(=O)O)C(=O)O)cc1 (stereo partly specified)	4.5	24	> 100	> 100	1.88	–	–	–
Nc1nc(=O)c2c([nH]1)NCC(CNc1ccc(C(=O)N[C@H](CCC(=O)O)C(=O)O)cc1)N2C=O (stereo partly specified)	3.5	–	–	–	–	–	–	–
Nc1nc(=O)c2nc(CNc3ccc(C(=O)N[C@@H](CCC(=O)O)C(=O)O)cc3)cnc2[nH]1 [FOLIC ACID]	> 100	–	–	–	–	0.77	–	–
C#CCN(Cc1ccc2c(c1)C(=O)N[C@H](C)N2)c1ccc(C(=O)NC(CCC(=O)O)C(=O)O)cc1 (stereo partly specified)	–	0.43	0.6	–	1.5	–	–	–
Nc1nc(O)c2c(n1)NCC(CNc1ccc(C(=O)N[C@@H](CCC(=O)O)C(=O)O)cc1)N2 (stereo partly specified)	–	–	–	–	–	32.1	–	–
C#CCN(Cc1ccc2[nH]c(N)nc(=O)c2c1)c1ccc(C(=O)NC(CCC(=O)O)C(=O)O)cc1 (stereo unspecified)	28	–	0.8	0.8	–	–	0.56	–
Folylpolyglutamate synthase, mitochondrial (Homo sapiens), Q05932 (protein) MSRARSHLRAALFLAAASARGITTQVAARRGLSAWPVPQEPSMEYQDAVRMLNTLQTNAGYLEQVKRQRGDPQTQLEAMELYLARSGLQVEDLDRLNIIHVTGTKGKGSTCAFTECILRSYGLKTGFFSSPHLVQVRERIRINGQPISPELFTKYFWRLYHRLEETKDGSCVSMPPYFRFLTLMAFHVFLQEKVDLAVVEVGIGGAYDCTNIIRKPVVCGVSSLGIDHTSLLGDTVEKIAWQKGGIFKQGVPAFTVLQPEGPLAVLRDRAQQISCPLYLCPMLEALEEGGPPLTLGLEGEHQRSNAALALQLAHCWLQRQDRHGAGEPKASRPGLLWQLPLAPVFQPTSHMRLGLRNTEWPGRTQVLRRGPLTWYLDGAHTASSAQACVRWFRQALQGRERPSGGPEVRVLLFNATGDRDPAALLKLLQPCQFDYAVFCPNLTEVSSTGNADQQNFTVTLDQVLLRCLEHQQHWNHLDEEQASPDLWSAPSPEPGGSASLLLAPHPPHTCSASSLVFSCISHALQWISQGRDPIFQPPSPPKGLLTHPVAHSGASILREAAAIHVLVTGSLHLVGGVLKLLEPALSQ	–	–	–	–	–	–	–	138

The next lines start with results.

IC50 (MOLT-4) [µM]	IC50 (Thymidylate synthase [1]) [µM]	IC50 (SW480) [µM]	IC50 (MCF7) [µM]	IC50 (Thymidylate synthase [2]) [µM]	Ratio [3]	Molecule	IC50 (Manca) [µM]	Vmax [4] [%]
1.5	0.01	0.05	0.007	0.045	1.33	C#CCN(Cc1ccc2nc(C)nc(O)c2c1)c1ccc(C(=O)NC(CCC(=O)O)C(=O)O)cc1 (stereo unspecified)	0.013	–
–	1.4	> 50	–	–	–	C#CCN(Cc1ccc(C(=O)NC(CCC(=O)O)C(=O)O)cc1)Cc1ccc2c(c1)C(=O)CC(C)=N2 (stereo unspecified)	> 600	–
–	31	> 100	> 100	201	1.9	C#CCN(Cc1ccc(C(=O)NC(CCC(=O)O)C(=O)O)cc1)Cc1ccc2nc(N)nc(O)c2c1 (stereo unspecified)	> 80	–
4.5	0.74	> 100	22	–	0.38	C#CCN(Cc1ccc(C(=O)NC(CCC(=O)O)C(=O)O)cc1)Cc1ccc2ccnc(O)c2c1 (stereo unspecified)	9	–
7	83	> 100	> 100	515	2.01	C#CCN(Cc1ccc(C(=O)NC(CCC(=O)O)C(=O)O)cc1)Cc1ccc2nc(C)nc(O)c2c1 (stereo unspecified)	–	–
